Screening results deposited in PubChem by several laboratories.
Ecoli WT expand: E. coli BW25113 growth inhibition, expanded screen; OD600 absorbance; growth inhibition, % at 100 µM; hit rate 0.15% among 98,000; AID 710;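 active means growth inhibition above about 50% at one test dose, limit read from the data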;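 further: growth measured after 20 h incubation at 37 °C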
Ecoli tolC: growth inhibitors of E. coli BW25113 tolC mutant. OD615. growth inhibition, % at 10 µM (by protocol). hit rate 2.2% among 65,000;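 active means growth inhibition at or above a cutoff equal to the mean over every tested compound plus 3 SD, cut at about 60% in these data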;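 further: growth measured after 20 h incubation at 37 °C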
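Test system: tolC-deleted E. coli BW25113; medium: LB with kanamycin 50 µg/mL; compound: single-point testing at 10 µM; incubation: 20 h compound exposure of bacteria at 37 °C; signal: OD at 615 nm; evaluation: growth inhibition in percent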
PostGolgi ctrl: growth of the yeast control strain, post-Golgi counter-screen | inhibition, % at 10 µM | hit rate 5% among 98,000 | efflux-deficient yeast background strain, growth absorbance A615, 16 h
PostGolgi yeast: growth inhibition of a yeast mutant, post-Golgi transport screen; post-Golgi transport phenotypic cell assay; inhibition, % at 10 µM; hit rate 0.9% among 98,000; AID 739;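 further: yeast cells grown in 1536-well plates; yeast grown about 18 h at 30C before absorbance read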
PLAP act: activators of human placental alkaline phosphatase; P05187; purified PLAP enzyme, luminescent substrate read-out; active compounds read high; activation fold at 20 µM; hit rate 1.2% among 96,000; in the data active means activation fold above about 2
HePTP inh: blocks human HePTP tyrosine phosphatase | P35236 | recombinant HePTP phosphatase activity, OD absorbance | inhibition, % at 20 µM | hit rate 0.64% among 110,000 | AID 521; in the data active means inhibition above about 50%;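 further: plate controls were vehicle for no effect and reference inhibitor for full effect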
Target sequence (P35236 whole entry, looked up): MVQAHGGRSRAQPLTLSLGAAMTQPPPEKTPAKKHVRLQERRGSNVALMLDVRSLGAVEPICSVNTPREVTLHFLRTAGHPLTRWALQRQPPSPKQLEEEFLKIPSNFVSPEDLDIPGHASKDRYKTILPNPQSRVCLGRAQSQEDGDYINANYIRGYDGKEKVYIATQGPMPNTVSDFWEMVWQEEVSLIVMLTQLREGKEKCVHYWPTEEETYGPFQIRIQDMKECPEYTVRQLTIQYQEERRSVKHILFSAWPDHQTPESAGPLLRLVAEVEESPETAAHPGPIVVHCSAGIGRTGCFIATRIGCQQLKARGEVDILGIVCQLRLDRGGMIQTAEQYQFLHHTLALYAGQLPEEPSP
Starred values were filed as active, the others as inactive. Sampled rows, rich in hits. Any-hit rate of the full collection: about 5.4%. Unless noted, no stated cut-off is given here; in the data, active means inhibition above about 30%; inactive means the rest.

How did Cc1ccc(C)c(OCCN2CCCC2)c1 do in these assays?
HePTP inh: 6

How did CCN(CC)C(=O)Nc1cnc2ccccc2c1 do in these assays?
Ecoli WT expand: -1; Ecoli tolC: -11; PostGolgi ctrl: 33*; PostGolgi yeast: 3; PLAP act: 0.8; HePTP inh: 11

Results for O=C(/C=C/c1ccc(Cl)cc1)Nc1ccc(-c2nc3ncccc3o2)cc1 ?
HePTP inh: -6

Results for CCc1cc(N2CCOCC2)cc2c1[nH]c1ccccc12 ?
Ecoli WT expand: -1; Ecoli tolC: -13; PostGolgi ctrl: 36*; PostGolgi yeast: -11; PLAP act: 0.9; HePTP inh: -3

Results for CCCCn1nc(NC(=O)c2cccs2)c2cc3cc(OC)ccc3nc21 ?
Ecoli WT expand: -13; Ecoli tolC: 63*; PostGolgi ctrl: 17; PostGolgi yeast: 2; PLAP act: 1.5; HePTP inh: 8

Results for Cc1cc(Cl)c2c(c1)[C@]1(C(=O)N2)[C@@H]2C(=O)N(Cc3ccccc3)C(=O)[C@@H]2[C@@H]2CCCN21 ?
Ecoli WT expand: -1; Ecoli tolC: 17; PostGolgi ctrl: 17; PostGolgi yeast: -6; PLAP act: 1.4; HePTP inh: 8

How did Clc1cc(Cl)c(OCc2nc(-c3ccccn3)no2)cc1Cl do in these assays?
Ecoli WT expand: -13; Ecoli tolC: -3; PostGolgi ctrl: 13; PostGolgi yeast: 3; PLAP act: 0.8; HePTP inh: -4

Results for CC(=O)NC(c1ccc(N(C)C)cc1)c1c(O)ccc2ccccc12 (stereo not given) ?
HePTP inh: -4

What do the screens show for `Cc1nc(NS(=O)(=O)c2ccc(Br)cc2)c2c3c(sc2n1)CCC3`?
Ecoli WT expand: -2; PostGolgi ctrl: 33*; PostGolgi yeast: -4; PLAP act: 1.1

What do the screens show for `CC(C)NC(=O)c1cc(-c2ccc(Br)cc2)on1`?
Ecoli WT expand: -2; Ecoli tolC: -13; PostGolgi ctrl: 9; PostGolgi yeast: -9; PLAP act: 0.9; HePTP inh: 6

What do the screens show for `CC1Cc2ccccc2N1C(=S)Nc1ccc2nccnc2c1` (stereo not given)?
HePTP inh: -10

Results for COc1ccc(C(C)(C)C)cc1NC(=O)Nc1ccc2c(c1)OCO2 ?
Ecoli WT expand: -4; Ecoli tolC: 65*; PostGolgi ctrl: 71*; PostGolgi yeast: 5; HePTP inh: 2

How did N#Cc1c(N)nc(SCC(=O)OCc2ccccc2)c(C#N)c1-c1ccco1 do in these assays?
Ecoli WT expand: 1; Ecoli tolC: 12; PostGolgi ctrl: 6; PostGolgi yeast: 10; PLAP act: 0.8; HePTP inh: -10

How did CCOc1ccccc1C(=O)Nc1cc(Cl)ccc1O do in these assays?
Ecoli WT expand: -16; Ecoli tolC: 100*; PostGolgi ctrl: 87*; PostGolgi yeast: 9; PLAP act: 1.2; HePTP inh: 0

How did Cc1cccc(OCC(=O)Nc2ccccc2CO)c1 do in these assays?
HePTP inh: 6

What do the screens show for `Cc1ccc(C(=O)NNC(=O)C2CCN(Cc3ccc(Cl)c(Cl)c3)CC2)cc1`?
Ecoli WT expand: -5; PostGolgi ctrl: 14; PostGolgi yeast: 3; PLAP act: 1.1

Results for Cc1cc2ncn(/N=C/c3cc(Br)ccc3O)c2cc1C ?
Ecoli WT expand: -1; Ecoli tolC: -2; PostGolgi ctrl: 35*; PostGolgi yeast: 11; PLAP act: 1.6; HePTP inh: -2

How did CCN(Cc1ccccc1)C(c1ccncc1)c1nnnn1C(C)(C)C (stereo not given) do in these assays?
Ecoli WT expand: -1; Ecoli tolC: 13; PostGolgi ctrl: 40*; PostGolgi yeast: 14; HePTP inh: 9

How did COc1ccc(-n2nc([N+](=O)[O-])c(=NCCc3ccc(Cl)cc3)n2O)cc1 do in these assays?
Ecoli WT expand: -3; PostGolgi ctrl: 40*; PostGolgi yeast: 3; PLAP act: 1

What do the screens show for `CC(C)(C)n1nnnc1C(c1cccs1)N(Cc1ccccc1)Cc1cccnc1` (stereo not given)?
Ecoli WT expand: -9; Ecoli tolC: 80*; PostGolgi ctrl: 28; PostGolgi yeast: 13; PLAP act: 1.3; HePTP inh: 7

What do the screens show for `Cn1c(=O)n(Cc2ccc(F)cc2)c(=O)c2c1nc1n2CCCN1Cc1ccccc1`?
Ecoli WT expand: -8; Ecoli tolC: 13; PostGolgi ctrl: 45*; PostGolgi yeast: 2; PLAP act: 1.6; HePTP inh: 8

What do the screens show for `O=C(Nc1ccc(F)cc1F)c1cc2n(n1)C(C(F)(F)F)C1CCCCC1N2` (stereo not given)?
Ecoli WT expand: -7; Ecoli tolC: -6; PostGolgi ctrl: 30*; PostGolgi yeast: 1; PLAP act: 1; HePTP inh: 9

What do the screens show for `CC1=C(C(=O)Nc2ccc(Cl)cc2)C(c2ccc(N(C)C)cc2)NC(=S)N1` (stereo not given)?
HePTP inh: -6

Results for Cc1ccc(-c2nc3c(=O)n(C)c4ccccc4c3o2)cc1 ?
Ecoli WT expand: -4; Ecoli tolC: 13; PostGolgi ctrl: 77*; PostGolgi yeast: 11; PLAP act: 1.1; HePTP inh: 8

How did O=C(Nc1ccccc1C(=O)c1ccccc1)c1ccc([N+](=O)[O-])cc1 do in these assays?
HePTP inh: 5

How did COc1cc(OC)cc(C(=O)NCc2nc(-c3ccccc3)no2)c1 do in these assays?
Ecoli WT expand: 1; Ecoli tolC: 2; PostGolgi ctrl: -1; PostGolgi yeast: 6; PLAP act: 0.9; HePTP inh: -2

What do the screens show for `O=C(CC1SC(=O)NC1=O)Nc1ccccc1` (stereo not given)?
HePTP inh: -2

How did Cc1[nH]nc(N=CC2=C(O)CC(c3ccco3)CC2=O)c1-c1ccc(Cl)cc1 (stereo not given) do in these assays?
Ecoli WT expand: -7; PostGolgi ctrl: 22; PostGolgi yeast: 2; PLAP act: 1.1

Results for Cc1c(OCc2ccccc2)c(=O)ccn1Cc1ccc(Cl)cc1 ?
Ecoli WT expand: -2; PostGolgi ctrl: 43*; PostGolgi yeast: -2; PLAP act: 1

How did CCN(CC)S(=O)(=O)c1cccc(NC(=O)C(=O)c2c(-c3ccccc3)cc3ccccn23)c1 do in these assays?
Ecoli WT expand: -16; PostGolgi ctrl: 72*; PostGolgi yeast: -3; PLAP act: 1.2

Results for Cn1c(=O)c2c(nc(SCC(=O)OCc3ccccc3)n2C)n(C)c1=O ?
Ecoli WT expand: -4; Ecoli tolC: -13; PostGolgi ctrl: 34*; PostGolgi yeast: 0; PLAP act: 1.1; HePTP inh: 10

How did C=C(CC(Cc1ccccc1)C(=O)O)c1ccccc1 (stereo not given) do in these assays?
HePTP inh: 8

Results for O=C(NCC1CCCO1)c1ccc(Cl)cc1 (stereo not given) ?
HePTP inh: -3
